Here are results for three compounds from ChEMBL document CHEMBL4118021, “Studies of TAK1-centered polypharmacology with novel covalent TAK1 inhibitors” (Bioorg Med Chem, 2017).

Test [1] has as its target Tropomyosin alpha-4 chain (Homo sapiens) (UniProt P67936). Put plainly: Binding affinity to TPM4 in human NCI-H23 cells at 1 uM by mass spectrometry based pull down assay. It counts as cell-based.
Test [2] has as its target ADP-ribosylation factor-like protein 2 (Homo sapiens) (UniProt P36404). Briefly: Binding affinity to ARL2 in human NCI-H358 cells at 1 uM by mass spectrometry based pull down assay. It counts as cell-based.
Test [3] addresses Proto-oncogene tyrosine-protein kinase Src (Homo sapiens) (UniProt P12931). Briefly: Binding affinity to SRC in human NCI-H358 cells at 1 uM by mass spectrometry based pull down assay. It counts as cell-based.
Test [4] deals with Fructose-bisphosphate aldolase C (Homo sapiens) (UniProt P09972). Put plainly: Binding affinity to ALDOC in human NCI-H358 cells at 1 uM by mass spectrometry based pull down assay. The format is cell-based.
Test [5] deals with T1, Serine/threonine-protein kinase D2 (Homo sapiens) (UniProt Q9BZL6).
T1 sequence (whole entry): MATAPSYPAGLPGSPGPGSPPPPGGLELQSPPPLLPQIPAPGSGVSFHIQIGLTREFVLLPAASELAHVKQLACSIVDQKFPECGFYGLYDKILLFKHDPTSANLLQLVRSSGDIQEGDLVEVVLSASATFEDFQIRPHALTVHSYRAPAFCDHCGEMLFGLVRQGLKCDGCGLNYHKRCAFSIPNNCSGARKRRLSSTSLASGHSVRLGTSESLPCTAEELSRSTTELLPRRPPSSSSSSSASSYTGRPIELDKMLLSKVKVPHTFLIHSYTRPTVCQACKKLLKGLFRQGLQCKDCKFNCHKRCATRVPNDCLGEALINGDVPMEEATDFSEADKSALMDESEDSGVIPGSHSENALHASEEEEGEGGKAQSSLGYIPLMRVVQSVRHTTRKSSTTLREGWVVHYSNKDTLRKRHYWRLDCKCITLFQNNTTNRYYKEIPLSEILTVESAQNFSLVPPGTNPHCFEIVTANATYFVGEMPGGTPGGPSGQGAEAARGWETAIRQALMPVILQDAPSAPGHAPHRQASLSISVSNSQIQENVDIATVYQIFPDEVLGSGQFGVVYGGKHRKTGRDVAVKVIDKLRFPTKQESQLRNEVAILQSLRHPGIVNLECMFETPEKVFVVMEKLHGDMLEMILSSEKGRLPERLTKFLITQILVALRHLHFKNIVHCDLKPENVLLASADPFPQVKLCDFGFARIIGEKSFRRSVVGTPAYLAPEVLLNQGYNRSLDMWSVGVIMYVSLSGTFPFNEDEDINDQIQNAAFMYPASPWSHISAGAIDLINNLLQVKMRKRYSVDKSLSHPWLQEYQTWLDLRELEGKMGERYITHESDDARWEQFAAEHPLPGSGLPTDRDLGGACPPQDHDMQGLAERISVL
Put plainly: Binding affinity to PRKD2 in human NCI-H358 cells at 1 uM by mass spectrometry based pull down assay. It counts as cell-based.

The target of test [6] is Glutathione S-transferase P (Homo sapiens) (UniProt P09211). Put plainly: Binding affinity to GSTP1 in human NCI-H23 cells at 1 uM by mass spectrometry based pull down assay. It counts as cell-based.
Test [7] has as its target Apoptosis regulator BAX (Homo sapiens) (UniProt Q07812). Put plainly: Binding affinity to BAX in human NCI-H23 cells at 1 uM by mass spectrometry based pull down assay. The format is cell-based.
Test [8] has as its target Multifunctional methyltransferase subunit TRM112-like protein (Homo sapiens) (UniProt Q9UI30). Put plainly: Binding affinity to TRMT112 in human NCI-H23 cells at 1 uM by mass spectrometry based pull down assay. It counts as cell-based.
Test [9] addresses Aldehyde dehydrogenase X, mitochondrial (Homo sapiens) (UniProt P30837). Briefly: Binding affinity to ALDH1B1 in human NCI-H23 cells at 1 uM by mass spectrometry based pull down assay. It counts as cell-based. In a few lines: (§1)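 NCI-H23 or NCI-H358 cells were grown and lysed. Lysates were incubated overnight at 4 °C with 1 μM biotinylated covalent probe or DMSO, then pulled down on streptavidin beads. Proteins were run on polyacrylamide gels and stained with Coomassie. Bands were excised, digested and identified by mass spectrometry.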

In test [10] the target is Adenylyltransferase and sulfurtransferase MOCS3 (Homo sapiens) (UniProt O95396). Put plainly: Binding affinity to MOCS3 in human NCI-H23 cells at 1 uM by mass spectrometry based pull down assay. The format is cell-based.
For test [11], the target named is GTP-binding protein Rheb (Homo sapiens) (UniProt Q15382). Put plainly: Binding affinity to RHEB in human NCI-H358 cells at 1 uM by mass spectrometry based pull down assay. The format is cell-based.
Test [12] addresses ATP-dependent 6-phosphofructokinase, liver type (Homo sapiens) (UniProt P17858). Put plainly: Binding affinity to PFKL in human NCI-H23 cells at 1 uM by mass spectrometry based pull down assay. The format is cell-based.
Test [13] has as its target Transcription intermediary factor 1-beta (Homo sapiens) (UniProt Q13263). Put plainly: Binding affinity to TRIM28 in human NCI-H358 cells at 1 uM by mass spectrometry based pull down assay. The format is cell-based.
The target of test [14] is Agrin (Homo sapiens) (UniProt O00468). Put plainly: Binding affinity to AGRN in human NCI-H358 cells at 1 uM by mass spectrometry based pull down assay. The format is cell-based. In a few lines:
as §1

In test [15] the target is Protein disulfide-isomerase A4 (Homo sapiens) (UniProt P13667). Put plainly: Binding affinity to PDIA4 in human NCI-H358 cells at 1 uM by mass spectrometry based pull down assay. It counts as cell-based.
The target in test [16] is Dolichyl-diphosphooligosaccharide--protein glycosyltransferase subunit 1 (Homo sapiens) (UniProt P04843). Put plainly: Binding affinity to RPN1 in human NCI-H23 cells at 1 uM by mass spectrometry based pull down assay. It counts as cell-based.
Test [17] has as its target Aurora kinase B (Homo sapiens) (UniProt Q96GD4). Briefly: Binding affinity to AURKB in human NCI-H23 cells at 1 uM by mass spectrometry based pull down assay. The format is cell-based.
In test [18] the target is Adenylyltransferase and sulfurtransferase MOCS3 (Homo sapiens) (UniProt O95396). Briefly: Binding affinity to MOCS3 in human NCI-H358 cells at 1 uM by mass spectrometry based pull down assay. It counts as cell-based.
Test [19] addresses Dual specificity mitogen-activated protein kinase kinase 1 (Homo sapiens) (UniProt Q02750). Put plainly: Binding affinity to MAP2K1 in human NCI-H23 cells at 1 uM by mass spectrometry based pull down assay. The format is cell-based.
Test [20] has as its target AP2-associated protein kinase 1 (Homo sapiens) (UniProt Q2M2I8). Briefly: Binding affinity to AAK1 in human NCI-H358 cells at 1 uM by mass spectrometry based pull down assay. It counts as cell-based. The procedure, abridged: as §1
The target of test [21] is Transmembrane emp24 domain-containing protein 10 (Homo sapiens) (UniProt P49755). Put plainly: Binding affinity to TMED10 in human NCI-H23 cells at 1 uM by mass spectrometry based pull down assay. The format is cell-based.
Test [22] addresses Tyrosine-protein kinase receptor UFO (Homo sapiens) (UniProt P30530). Briefly: Inhibition of AXL in human SKCO1 cells at 1 uM after 4 hrs using biotin labeled NCMLNENMSVCVADFGLSKK probe by mass-spectrometric analysis relative to control. It counts as cell-based.
The target in test [23] is Dual specificity mitogen-activated protein kinase kinase 1 (Homo sapiens) (UniProt Q02750). Briefly: Inhibition of full length human MEK1 (1 to 393 residues) expressed in mammalian expression system assessed as enzyme activity at 1 uM by KINOMEScan assay relative to control. Further details: scale not given: the % may be the effect or the level left. In a few lines:
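In vitro ATP-site competition binding assay (KinomeScan) across a panel of 456 kinases. Compound was tested at 1 and 10 μM. The read-out is the binding inhibition score relative to control.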

Active and inactive are the calls of the source. The calls are words filed in the database; no cut-off is given here.

Sequence of Dual specificity mitogen-activated protein kinase kinase 1 (Homo sapiens) (Q02750 whole entry, the tested form may be a part): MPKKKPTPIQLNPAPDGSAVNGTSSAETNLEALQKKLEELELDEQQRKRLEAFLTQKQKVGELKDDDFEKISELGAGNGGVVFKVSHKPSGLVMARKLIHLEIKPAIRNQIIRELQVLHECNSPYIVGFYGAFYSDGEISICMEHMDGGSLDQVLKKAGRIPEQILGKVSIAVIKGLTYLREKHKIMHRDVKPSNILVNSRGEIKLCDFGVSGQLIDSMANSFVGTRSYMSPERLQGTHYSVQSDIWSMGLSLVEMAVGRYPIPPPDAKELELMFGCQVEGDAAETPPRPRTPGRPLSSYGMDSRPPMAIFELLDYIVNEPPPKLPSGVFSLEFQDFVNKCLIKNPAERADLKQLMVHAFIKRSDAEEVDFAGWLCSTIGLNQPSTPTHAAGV
Sequence of Adenylyltransferase and sulfurtransferase MOCS3 (Homo sapiens) (O95396 whole entry): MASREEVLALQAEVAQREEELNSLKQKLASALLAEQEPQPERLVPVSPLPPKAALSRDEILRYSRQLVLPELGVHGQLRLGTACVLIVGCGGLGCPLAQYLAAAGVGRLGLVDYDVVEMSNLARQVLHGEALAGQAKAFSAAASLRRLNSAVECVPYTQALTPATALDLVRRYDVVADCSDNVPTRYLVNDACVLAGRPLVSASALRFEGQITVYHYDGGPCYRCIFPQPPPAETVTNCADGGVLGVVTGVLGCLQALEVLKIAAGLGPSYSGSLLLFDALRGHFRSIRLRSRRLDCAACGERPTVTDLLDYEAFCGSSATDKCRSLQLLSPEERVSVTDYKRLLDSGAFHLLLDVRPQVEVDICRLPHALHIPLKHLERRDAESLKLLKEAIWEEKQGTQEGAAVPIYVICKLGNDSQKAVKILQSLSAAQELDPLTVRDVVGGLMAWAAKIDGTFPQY
Sequence of Multifunctional methyltransferase subunit TRM112-like protein (Homo sapiens) (Q9UI30 whole entry): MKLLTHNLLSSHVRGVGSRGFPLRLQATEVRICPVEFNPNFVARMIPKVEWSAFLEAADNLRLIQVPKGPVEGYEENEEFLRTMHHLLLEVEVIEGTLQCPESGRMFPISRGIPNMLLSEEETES
Sequence of Apoptosis regulator BAX (Homo sapiens) (Q07812 whole entry): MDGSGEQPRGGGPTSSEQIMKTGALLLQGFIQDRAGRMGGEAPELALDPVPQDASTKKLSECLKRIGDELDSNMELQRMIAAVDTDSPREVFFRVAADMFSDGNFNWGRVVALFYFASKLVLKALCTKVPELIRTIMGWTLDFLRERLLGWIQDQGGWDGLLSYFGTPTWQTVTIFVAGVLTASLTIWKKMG
Sequence of Protein disulfide-isomerase A4 (Homo sapiens) (P13667 whole entry): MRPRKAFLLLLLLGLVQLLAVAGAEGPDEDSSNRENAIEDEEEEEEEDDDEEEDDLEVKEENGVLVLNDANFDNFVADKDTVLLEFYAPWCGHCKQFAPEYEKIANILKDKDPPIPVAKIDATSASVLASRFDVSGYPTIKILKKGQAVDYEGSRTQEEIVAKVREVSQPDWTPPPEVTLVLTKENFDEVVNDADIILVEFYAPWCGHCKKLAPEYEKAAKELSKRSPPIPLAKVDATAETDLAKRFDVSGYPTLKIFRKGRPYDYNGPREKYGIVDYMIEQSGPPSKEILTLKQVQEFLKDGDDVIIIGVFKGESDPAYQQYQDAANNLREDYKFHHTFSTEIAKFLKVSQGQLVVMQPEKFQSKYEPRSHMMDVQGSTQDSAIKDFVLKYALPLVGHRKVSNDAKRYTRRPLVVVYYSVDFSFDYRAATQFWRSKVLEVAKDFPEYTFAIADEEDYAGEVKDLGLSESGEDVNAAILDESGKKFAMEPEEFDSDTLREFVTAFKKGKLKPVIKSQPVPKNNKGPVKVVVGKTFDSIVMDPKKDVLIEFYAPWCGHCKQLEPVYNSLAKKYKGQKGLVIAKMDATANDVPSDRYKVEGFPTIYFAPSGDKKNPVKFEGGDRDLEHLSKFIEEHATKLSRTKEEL
Sequence of Tropomyosin alpha-4 chain (Homo sapiens) (P67936 whole entry): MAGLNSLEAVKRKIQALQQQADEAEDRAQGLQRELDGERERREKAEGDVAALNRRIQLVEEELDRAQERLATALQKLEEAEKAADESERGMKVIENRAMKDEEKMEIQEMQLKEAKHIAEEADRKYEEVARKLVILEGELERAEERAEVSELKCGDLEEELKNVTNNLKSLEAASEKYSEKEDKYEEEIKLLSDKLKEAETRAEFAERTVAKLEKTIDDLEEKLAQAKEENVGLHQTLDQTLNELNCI
Sequence of Fructose-bisphosphate aldolase C (Homo sapiens) (P09972 whole entry): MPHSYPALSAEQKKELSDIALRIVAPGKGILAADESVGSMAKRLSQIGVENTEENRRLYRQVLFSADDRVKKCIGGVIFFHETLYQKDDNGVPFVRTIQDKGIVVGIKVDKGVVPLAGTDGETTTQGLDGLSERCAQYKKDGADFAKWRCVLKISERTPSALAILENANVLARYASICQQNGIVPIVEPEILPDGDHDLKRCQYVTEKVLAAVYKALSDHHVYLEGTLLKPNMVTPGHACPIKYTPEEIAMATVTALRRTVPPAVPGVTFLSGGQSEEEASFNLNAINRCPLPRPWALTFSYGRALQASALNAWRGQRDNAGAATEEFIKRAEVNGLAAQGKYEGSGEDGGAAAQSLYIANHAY
Sequence of Glutathione S-transferase P (Homo sapiens) (P09211 2-210 limits assumed): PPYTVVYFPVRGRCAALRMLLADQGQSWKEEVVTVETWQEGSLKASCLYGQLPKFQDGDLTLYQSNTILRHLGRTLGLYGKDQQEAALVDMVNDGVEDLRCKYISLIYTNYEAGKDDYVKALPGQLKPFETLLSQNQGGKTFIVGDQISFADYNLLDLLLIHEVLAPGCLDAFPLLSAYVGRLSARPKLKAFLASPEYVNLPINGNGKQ
Sequence of ADP-ribosylation factor-like protein 2 (Homo sapiens) (P36404 whole entry): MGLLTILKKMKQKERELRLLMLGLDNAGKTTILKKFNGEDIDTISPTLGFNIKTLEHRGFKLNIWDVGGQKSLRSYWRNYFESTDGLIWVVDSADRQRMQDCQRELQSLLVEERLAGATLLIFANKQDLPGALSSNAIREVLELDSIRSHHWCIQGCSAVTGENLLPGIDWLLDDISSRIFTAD
Sequence of GTP-binding protein Rheb (Homo sapiens) (Q15382 whole entry): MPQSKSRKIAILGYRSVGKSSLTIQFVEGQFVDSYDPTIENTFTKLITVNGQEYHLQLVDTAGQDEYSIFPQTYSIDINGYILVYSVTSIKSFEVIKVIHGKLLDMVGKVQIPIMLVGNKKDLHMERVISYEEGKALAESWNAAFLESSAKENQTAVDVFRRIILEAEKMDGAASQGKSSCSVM
Sequence of Tyrosine-protein kinase receptor UFO (Homo sapiens) (P30530 whole entry, the tested form may be a part): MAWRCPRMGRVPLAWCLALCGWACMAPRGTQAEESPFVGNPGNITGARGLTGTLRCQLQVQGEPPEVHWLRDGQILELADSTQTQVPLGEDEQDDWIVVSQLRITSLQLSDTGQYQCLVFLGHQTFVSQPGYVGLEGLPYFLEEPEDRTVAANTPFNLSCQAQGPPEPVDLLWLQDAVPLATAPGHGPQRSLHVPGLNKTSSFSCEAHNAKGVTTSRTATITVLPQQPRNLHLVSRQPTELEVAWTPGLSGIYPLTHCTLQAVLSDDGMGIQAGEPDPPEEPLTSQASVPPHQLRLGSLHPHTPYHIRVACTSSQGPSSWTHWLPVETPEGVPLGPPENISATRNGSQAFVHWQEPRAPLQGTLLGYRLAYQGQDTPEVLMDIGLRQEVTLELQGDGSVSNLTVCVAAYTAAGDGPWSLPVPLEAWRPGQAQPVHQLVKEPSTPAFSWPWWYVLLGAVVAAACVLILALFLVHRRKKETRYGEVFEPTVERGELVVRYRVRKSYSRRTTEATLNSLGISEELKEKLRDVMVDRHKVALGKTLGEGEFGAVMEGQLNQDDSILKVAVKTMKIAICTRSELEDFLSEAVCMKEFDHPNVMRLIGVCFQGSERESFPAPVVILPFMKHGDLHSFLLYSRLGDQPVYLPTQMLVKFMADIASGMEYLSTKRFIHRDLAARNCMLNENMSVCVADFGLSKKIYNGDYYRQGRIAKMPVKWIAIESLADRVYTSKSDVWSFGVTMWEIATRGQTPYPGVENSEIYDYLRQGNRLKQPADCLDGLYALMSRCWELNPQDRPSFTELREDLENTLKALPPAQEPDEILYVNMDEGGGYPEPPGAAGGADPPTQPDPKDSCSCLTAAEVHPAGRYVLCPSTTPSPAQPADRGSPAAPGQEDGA
Sequence of Aldehyde dehydrogenase X, mitochondrial (Homo sapiens) (P30837 whole entry): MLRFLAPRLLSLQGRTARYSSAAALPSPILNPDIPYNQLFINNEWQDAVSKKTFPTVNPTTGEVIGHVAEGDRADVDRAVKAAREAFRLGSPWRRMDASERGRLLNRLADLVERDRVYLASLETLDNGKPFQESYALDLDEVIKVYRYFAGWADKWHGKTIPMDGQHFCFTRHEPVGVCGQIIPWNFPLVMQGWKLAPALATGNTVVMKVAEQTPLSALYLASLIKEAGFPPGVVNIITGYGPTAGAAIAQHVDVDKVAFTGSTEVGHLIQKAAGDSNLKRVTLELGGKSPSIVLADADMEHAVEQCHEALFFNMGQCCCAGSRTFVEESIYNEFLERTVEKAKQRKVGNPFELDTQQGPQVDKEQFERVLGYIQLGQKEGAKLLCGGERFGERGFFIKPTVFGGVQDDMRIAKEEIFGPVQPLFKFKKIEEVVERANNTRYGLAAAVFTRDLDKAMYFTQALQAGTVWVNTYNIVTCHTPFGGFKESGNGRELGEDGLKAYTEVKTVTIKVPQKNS
Sequence of Aurora kinase B (Homo sapiens) (Q96GD4 whole entry): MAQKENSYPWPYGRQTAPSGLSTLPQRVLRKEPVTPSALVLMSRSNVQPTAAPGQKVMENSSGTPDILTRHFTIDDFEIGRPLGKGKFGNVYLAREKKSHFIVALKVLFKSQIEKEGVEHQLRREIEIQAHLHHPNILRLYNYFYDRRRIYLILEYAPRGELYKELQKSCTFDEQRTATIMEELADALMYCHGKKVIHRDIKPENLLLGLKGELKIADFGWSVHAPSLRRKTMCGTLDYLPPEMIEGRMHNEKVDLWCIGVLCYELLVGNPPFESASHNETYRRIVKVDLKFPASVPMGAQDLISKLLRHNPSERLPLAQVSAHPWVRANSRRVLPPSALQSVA

For `C=CC(=O)Nc1ccccc1Nc1nc(Nc2ccc(N3CCN(CCOCCOCCOCCNC(=O)CCCC[C@@H]4SC[C@@H]5NC(=O)N[C@@H]54)CC3)cc2)ncc1Cl`, the result in test [1], in test [2], in test [3], in test [4], in test [5] and in test [6] was Active. The result in [7], in test [8], in test [9], in test [10], in [11] and in [12] was Active. For the same compound, the result in test [13], in [14], in [15], in test [16], in test [17] and in test [18] was Active. The outcome in test [19], in test [20] and in test [21] was Active.

For `C=CC(=O)Nc1ccccc1Nc1nc(Nc2ccc(N3CCN(C)CC3)cc2)ncc1Cl`, in [22], the inhibition worked out at 27.2%.

As for `COc1cc(O)c2c(c1)/C=C/C[C@H](O)[C@H](O)C(=O)/C=C\C[C@H](C)OC2=O`, in test [23], the Activity is 0.65%.

As a reminder, the inhibition is how much of the control response was suppressed.
